Measurements taken from ChEMBL document CHEMBL4190305, “Dioxomorpholines and Derivatives from a Marine-Facultative Aspergillus Species” (J Nat Prod, 2017).
pIC50: −log10 of the molar value. The source made the active and inactive calls. No cut-off for these calls is given here.

Tests used:
[1] = system: U2OS; assay: Potentiation of doxorubicin-induced cytotoxicity against human U2OS cells assessed as decrease in cell viability at 10 uM after 72 hrs by CellTiter 96 AQueous one solution cell proliferation assay; type: functional, cell-based
Summary of the method: (§1)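 Seeded 3000–4000 cells/well, 20 h growth, then a range of doxorubicin concentrations alone or combined with 10 μM compound in 10% FBS medium for 72 h (DMSO vehicle). Viability by CellTiter 96 AQueous One at 490 nm versus untreated cells; triplicate wells, mean ± SEM of three independent experiments.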

[2] = system: MDA-MB-231; assay: Potentiation of doxorubicin-induced cytotoxicity against p53 CRISPR-Cas9 knockout human MDA-MB-231 cells assessed as decrease in cell viability at 10 uM after 72 hrs by CellTiter 96 AQueous one solution cell proliferation assay; type: functional, cell-based; summary of the method: as §1
[3] = system: MDA-MB-231; assay: Cytotoxicity against human MDA-MB-231 cells harboring p53 R280K mutant assessed as reduction in cell viability after 72 hrs by CellTiter 96 AQueous one solution cell proliferation assay; type: cell-based; details: MDA-MB-231, 72 h
Summary of the method: (§2)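 Cells seeded at 3000–4000 per well and grown 20 h, then medium replaced by 10% fetal bovine serum medium with test compound for 72 h. Viability read by MTS-type (CellTiter 96 AQueous One) absorbance at 490 nm, relative to untreated control cells; triplicate wells per condition.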

[4] = system: HCT-116; assay: Cytotoxicity against human HCT116 cells harboring wild type p53 assessed as reduction in cell viability after 72 hrs by CellTiter 96 AQueous one solution cell proliferation assay; type: cell-based; details: HCT-116, 72 h; summary of the method: as §2
[5] = system: HCT-116; assay: Cytotoxicity against p53 null human HCT116 cells assessed as reduction in cell viability after 72 hrs by CellTiter 96 AQueous one solution cell proliferation assay; type: cell-based; details: HCT-116, 72 h; summary of the method: as §2
[6] = system: U2OS; assay: Cytotoxicity against human U2OS cells assessed as reduction in cell viability after 72 hrs by CellTiter 96 AQueous one solution cell proliferation assay; type: cell-based; summary of the method: as §2
[7] = system: A549; assay: Inhibition of calcein-AM efflux in human A549 cells at 10 uM after 1 hr by fluorescence assay; type: functional, cell-based
Summary of the method: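 Vybrant multidrug resistance kit: 500 000 cells/well cultured overnight, triplicate cultures pretreated 1 h with compound (verapamil 50 μg/mL, cyclosporine A 25 μg/mL as positive controls), then 0.25 μM calcein-AM for 30 min. Cells washed twice in cold medium; intracellular calcein fluorescence read at ex 494/em 517 nm, expressed as percent calcein retention.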

[8] = system: SAOS-2; assay: Potentiation of doxorubicin-induced cytotoxicity against p53 null human Saos2 cells assessed as decrease in cell viability at 10 uM after 72 hrs by CellTiter 96 AQueous one solution cell proliferation assay; type: functional, cell-based; summary of the method: as §1
[9] = system: A549; assay: Cytotoxicity against human A549 cells assessed as reduction in cell viability after 72 hrs by CellTiter 96 AQueous one solution cell proliferation assay; type: cell-based; details: A549, 72 h; summary of the method: as §2
[10] = species on record: Homo sapiens; assay: Cytotoxicity against human A549/DXR cells assessed as reduction in cell viability after 72 hrs by CellTiter 96 AQueous one solution cell proliferation assay; type: functional, cell-based; summary of the method: as §2
[11] = species on record: Homo sapiens; assay: Inhibition of Pgp in human A549/DXR cells assessed as reduction in calcein-AM efflux after 1 hr by fluorescence assay
[12] = system: A549; assay: Potentiation of doxorubicin-induced cytotoxicity against human A549 cells assessed as decrease in cell viability at 10 uM after 72 hrs by CellTiter 96 AQueous one solution cell proliferation assay; type: functional, cell-based; summary of the method: as §1

| Structure (SMILES) | Activity [1] | Activity [2] | pIC50 [3] | pIC50 [4] | pIC50 [5] | pIC50 [6] | inhibition [7] | Activity [8] | pIC50 [9] | Activity [10] | inhibition [11] | Activity [12] |
| --- | --- | --- | --- | --- | --- | --- | --- | --- | --- | --- | --- | --- |
| C=CC(C)(C)c1[nH]c2ccccc2c1C[C@H](NC(=O)[C@@H](O)Cc1ccccc1)C(=O)O | Active | Active | < 4.30 | < 4.30 | < 4.30 | < 4.30 | Active | Active | < 4.30 | Dose-dependent effect | Dose-dependent effect | Active |
| C=CC(C)(C)[C@]1(C[C@H](NC(=O)[C@@H](O)Cc2ccccc2)C(=O)O)C(=O)Nc2c(O)cccc21 | Active | Active | < 4.30 | < 4.30 | < 4.30 | < 4.30 | Active | Active | < 4.30 | Dose-dependent effect | Dose-dependent effect | Active |
| C=CC(C)(C)[C@]12Nc3c(O)cccc3[C@@]1(O)C[C@H]1C(=O)O[C@@H](Cc3ccccc3)C(=O)N12 | Active | Active | < 4.30 | < 4.30 | < 4.30 | < 4.30 | Active | Active | < 4.30 | Dose-dependent effect | Dose-dependent effect | Active |
